From ChEMBL document CHEMBL5038600, “Discovery of M-1121 as an Orally Active Covalent Inhibitor of Menin-MLL Interaction Capable of Achieving Complete and Long-Lasting Tumor Regression” (J Med Chem, 2021)
Activity calls are given as the source filed them. The calls are words filed in the database; no cut-off is given here.

Legend:
[1] = Toxicity in SCID mouse xenografted with human MV4-11 cells assessed as change weight loss at 100 mg/kg, po administered daily for 26 days; type: organism-based; conditions: in vivo, 624 h, time 26 day
Method in brief: (§1)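 Female C.B-17 SCID mice bearing subcutaneous MV4;11 flank tumors (5×10^6 cells with Matrigel 1:1), treated once tumors averaged about 100 mm3. Dosed 100 mg/kg daily by oral gavage for 26 days in 0.5% MC + 0.2% Tween 80 vehicle. Body weight measured daily.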

MV4-11 [2] = assay: Suppression of HOXA9 gene expression in human MV4-11 cells at 10 nM measured after 24 hrs by qRT-PCR analysis; type: functional, cell-based
MV4-11 [3] = assay: Anti-tumor activity against luciferase-tagged human MV4-11 cells xenografted in NCG mouse assessed as decreased intensity of whole body bioluminescence signal at 150 mg/kg, po administered daily for 4 days measured after 48 hrs by bioluminescence analysis; type: functional, organism-based; conditions: time 4.0 day
Method in brief: (§2)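 Female NCG mice, 5–6 weeks old, given 5×10^6 luciferase-tagged MV4;11 cells IV via tail vein. Randomized at log-phase disease (day 27). Dosed 150 mg/kg oral gavage daily for 4 days in MC/Tween 80 vehicle. Read-outs 48 h after the last dose, five mice per group, mean ± SEM: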

K562 = assay: Anti-proliferative activity against human K562 cells harboring MLL wild-type protein assessed as cell growth inhibition measured after 4 days by Cell Titre Glo Luminescent Cell viability assay; type: functional, cell-based; conditions: K562, 96 h
Method in brief: (§3)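 Leukemia lines plated in triplicate in RPMI 1640 at 37 °C, 5% CO2. 9-point dose response from 10 μM top concentration with 1:3 serial dilutions, 0.1% DMSO final; DMSO vehicle control column. Cellular ATP read by CellTiter-Glo at day 0 and after 4 days. Averages from three independent experiments.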

[4] = Toxicity in SCID mouse xenografted with human MV4-11 cells assessed as signs of toxicity at 300 mg/kg, po qd administered daily for 15 days; type: organism-based; conditions: in vivo, 360 h, time 15 day
Method in brief: (§4)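 Female C.B-17 SCID mice, 5–6 weeks old, implanted subcutaneously in the right flank with 5×10^6 MV4;11 cells in 1:1 Matrigel. Randomized at about 200 mm3. Dosed 300 mg/kg by oral gavage once daily for 15 days in 0.5% MC (400 cP) + 0.2% Tween 80 at 10 mL/kg. Body weight measured daily; caliper volume (0.5×W×W×L) three times weekly.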

[5] = Cmax in C57BL/6 mouse at 5 mg/kg, po; type: ADME, organism-based; set-up: route oral, dose 5 mg/kg; conditions: in vivo
Method in brief: (§5)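 Female C57BL/6 mice, single oral dose of 5 mg/kg in 0.5% methyl cellulose + 0.2% Tween 80 (w/w). Bioavailability is calculated against the 1 mg/kg IV arm.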

[6] = Toxicity in SCID mouse xenografted with human MV4-11 cells assessed as change weight loss at 300 mg/kg, po qd administered daily for 15 days; type: organism-based; conditions: in vivo, 360 h, time 15 day; method in brief: as §4
[7] = Toxicity in SCID mouse xenografted with human MV4-11 cells assessed as signs of toxicity at 100 mg/kg, po administered daily for 26 days; type: organism-based; conditions: in vivo, 624 h, time 26 day; method in brief: as §1
MEG-01 = assay: Anti-proliferative activity against human MEG-01 cells harboring MLL wild-type protein assessed as cell growth inhibition measured after 4 days by Cell Titre Glo Luminescent Cell viability assay; type: functional, cell-based; conditions: MEG-01, 96 h; method in brief: as §3
MV4-11 [8] = assay: Anti-tumor activity against luciferase-tagged human MV4-11 cells xenografted in NCG mouse assessed as induction of CD11b protein in human CD45+ cells at 150 mg/kg, po administered daily for 4 days measured after 48 hrs by qRT-PCR analysis; type: functional, organism-based; conditions: time 4.0 day, in the assay text read “flow cytometry analysis” for “qRT-PCR analysis”; method in brief: as §2
[9] = Oral bioavailability in C57BL/6 mouse at 5 mg/kg; type: ADME, organism-based; conditions: in vivo; method in brief: as §5
RS4-11 = assay: Anti-proliferative activity against human RS4-11 cells harboring MLL/AF4 fusion protein assessed as cell growth inhibition measured after 4 days by Cell Titre Glo Luminescent Cell viability assay; type: functional, cell-based; conditions: RS4-11, 96 h; method in brief: as §3

IC50 (K562): > 10 µM
Cmax [5]: 4150 ng/mL
F [9]: 49.4%
IC50 (RS4-11): 1 µM
SMILES: C=CC(=O)N1C[C@@H]2C[C@H]1CN2S(=O)(=O)c1ccc(N2CC(CN3CCC([C@@](CN4CCC4)(c4cccc(F)c4)[C@H]4CCC[C@@H]4NC(=O)OC)CC3)(OC)C2)cc1
Activity [1]: Non-Toxic
inhibition (MV4-11 [2]): Active
Activity (MV4-11 [3]): Active
Activity [4]: Non-Toxic
Activity [6]: Non-Toxic
Activity [7]: Non-Toxic
IC50 (MEG-01): > 10 µM
Activity (MV4-11 [8]): Active
